# According to ChEMBL document CHEMBL1140225, “Design of annulated pyrazoles as inhibitors of HIV-1 reverse transcriptase” (J Med Chem, 2008):
# Tests used:
# [1] = system: Human immunodeficiency virus; experiment: Antiviral activity against […] HIV HXB2 with reverse transcriptase […]/Tyr181Cys mutation in human MT4 cells assessed as protection against virus-induced cell death after 5 days by MTT assay; type: functional, organism-based; conditions: Human immunodeficiency virus 1, MT4, 120 h
# [2] = system: Human immunodeficiency virus; experiment: Antiviral activity against wild type HIV HXB2 in human MT4 cells assessed as protection against virus-induced cell death after 5 days by MTT assay; type: functional, organism-based; conditions: Human immunodeficiency virus 1, MT4, 120 h
# [3] = target: Human immunodeficiency virus type 1 reverse transcriptase (Human immunodeficiency virus 1, UniProt Q72547, K103N/Y181C); experiment: Inhibition of RNA-dependent DNA polymerase activity of HIV1 reverse transcriptase Lys103Asn/Tyr181Cys mutant by SPA
# [4] = target: Human immunodeficiency virus type 1 reverse transcriptase (Human immunodeficiency virus 1, UniProt Q72547); experiment: Inhibition of RNA-dependent DNA polymerase activity of wild type HIV1 reverse transcriptase by SPA
# [5] = system: Human immunodeficiency virus; experiment: Antiviral activity against NNRTI-resistant HIV HXB2 isolate 16 with reverse transcriptase K103, P225 mutation in human MT4 cells assessed as protection against virus-induced cell death after 5 days by MTT assay; type: functional, organism-based; conditions: Human immunodeficiency virus 1, MT4, 120 h
# [6] = system: Human immunodeficiency virus; experiment: Antiviral activity against NNRTI-resistant HIV HXB2 isolate 17 with reverse transcriptase A98, K103, Y181 mutation in human MT4 cells assessed as protection against virus-induced cell death after 5 days by MTT assay; type: functional, organism-based; conditions: Human immunodeficiency virus 1, MT4, 120 h
# [7] = system: Human immunodeficiency virus; experiment: Antiviral activity against NNRTI-resistant HIV HXB2 isolate 20 with reverse transcriptase K103, Y181 mutation in human MT4 cells assessed as protection against virus-induced cell death after 5 days by MTT assay; type: functional, organism-based; conditions: Human immunodeficiency virus 1, MT4, 120 h
# [8] = system: Human immunodeficiency virus; experiment: Antiviral activity against NNRTI-resistant HIV HXB2 isolate 21 with reverse transcriptase K103, V179, Y181 mutation in human MT4 cells assessed as protection against virus-induced cell death after 5 days by MTT assay; type: functional, organism-based; conditions: Human immunodeficiency virus 1, MT4, 120 h
# [9] = system: Human immunodeficiency virus; experiment: Antiviral activity against NNRTI-resistant HIV HXB2 isolate 29 with reverse transcriptase K103, Y181 mutation in human MT4 cells assessed as protection against virus-induced cell death after 5 days by MTT assay; type: functional, organism-based; conditions: Human immunodeficiency virus 1, MT4, 120 h
# [10] = Inhibition of RNA-dependent DNA polymerase activity of HIV1 reverse transcriptase Tyr181Cys mutant by SPA; design: species or system Human immunodeficiency virus 1
# Procedure, shortened: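 Purified recombinant RT (1-3 nM final) with 18nt biotinylated DNA primer (32 nM) on a 47nt RNA template (64 nM). Run 30 min at 30 °C, stopped with EDTA, product captured on streptavidin SPA beads. IC50 by sigmoidal regression.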
# [11] = target: Human immunodeficiency virus type 1 reverse transcriptase (Human immunodeficiency virus 1, UniProt Q72547, K103N); experiment: Inhibition of RNA-dependent DNA polymerase activity of HIV1 reverse transcriptase Lys103Asn mutant by SPA
# [12] = system: Human immunodeficiency virus; experiment: Antiviral activity against wild type HIV HXB2 in human MT4 cells assessed as protection against virus-induced cell death after 5 days by MTT assay in presence of 40% human serum; type: functional, organism-based; conditions: Human immunodeficiency virus 1, MT4, 120 h
# [13] = system: Human immunodeficiency virus; experiment: Antiviral activity against NNRTI-resistant HIV HXB2 with reverse transcriptase 190S mutation in human MT4 cells assessed as protection against virus-induced cell death after 5 days by MTT assay; type: functional, organism-based; conditions: Human immunodeficiency virus 1, MT4, 120 h
# Procedure, shortened: (§1)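 MT4 cells in log-phase growth (2 × 10⁶) infected with HXB2-strain HIV at 0.0001 infectious units/cell for 1 h at 37 °C, washed in PBS, then plated at 3.5 × 10⁴ cells/well. Serial 2-fold dilutions, four replicates, final 625-1.22 nM, in RPMI 1640/10% FCS. Incubated 5 days at 37 °C, 5% CO₂. MTT added for 2 h, absorbance read at 540/690 nm. % protection vs uninfected and virus controls; IC50 taken from plot against log concentration.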
# [14] = system: Human immunodeficiency virus; experiment: Antiviral activity against NNRTI-resistant HIV HXB2 with reverse transcriptase 100I mutation in human MT4 cells assessed as protection against virus-induced cell death after 5 days by MTT assay; type: functional, organism-based; conditions: Human immunodeficiency virus 1, MT4, 120 h; procedure, shortened: as §1
# [15] = system: Human immunodeficiency virus; experiment: Antiviral activity against NNRTI-resistant HIV HXB2 with reverse transcriptase 101E mutation in human MT4 cells assessed as protection against virus-induced cell death after 5 days by MTT assay; type: functional, organism-based; conditions: Human immunodeficiency virus 1, MT4, 120 h; procedure, shortened: as §1
# [16] = system: Human immunodeficiency virus; experiment: Antiviral activity against NNRTI-resistant HIV HXB2 with reverse transcriptase 225H mutation in human MT4 cells assessed as protection against virus-induced cell death after 5 days by MTT assay; type: functional, organism-based; conditions: Human immunodeficiency virus 1, MT4; procedure, shortened: as §1
# [17] = system: Human immunodeficiency virus; experiment: Antiviral activity against NNRTI-resistant HIV HXB2 with reverse transcriptase 103N mutation in human MT4 cells assessed as protection against virus-induced cell death after 5 days by MTT assay; type: functional, organism-based; conditions: Human immunodeficiency virus 1, MT4, 120 h; procedure, shortened: as §1
# [18] = system: Human immunodeficiency virus; experiment: Antiviral activity against NNRTI-resistant HIV HXB2 with reverse transcriptase 106A mutation in human MT4 cells assessed as protection against virus-induced cell death after 5 days by MTT assay; type: functional, organism-based; conditions: Human immunodeficiency virus 1, MT4, 120 h; procedure, shortened: as §1
# [19] = system: Human immunodeficiency virus; experiment: Antiviral activity against NNRTI-resistant HIV HXB2 with reverse transcriptase 138K mutation in human MT4 cells assessed as protection against virus-induced cell death after 5 days by MTT assay; type: functional, organism-based; conditions: Human immunodeficiency virus 1, MT4, 120 h; procedure, shortened: as §1
# [20] = system: Human immunodeficiency virus; experiment: Antiviral activity against NNRTI-resistant HIV HXB2 with reverse transcriptase 188H mutation in human MT4 cells assessed as protection against virus-induced cell death after 5 days by MTT assay; type: functional, organism-based; conditions: Human immunodeficiency virus 1, MT4; procedure, shortened: as §1
# [21] = Clearance in rat at 0.5 mg/kg, iv; conditions: in vivo
# [22] = Clearance in dog at 0.5 mg/kg, iv; conditions: in vivo
# [23] = Half life in rat at 0.5 mg/kg, iv; conditions: in vivo
# [24] = Half life in dog at 0.5 mg/kg, iv; conditions: in vivo
# [25] = Clearance in monkey at 0.5 mg/kg, iv; conditions: rhesus monkey, in vivo
# [26] = Half life in monkey at 0.5 mg/kg, iv; conditions: rhesus monkey, in vivo
# [27] = Volume of distribution at steady state in rat at 0.5 mg/kg, iv; conditions: in vivo, read-out: Vdss
# [28] = Volume of distribution at steady state in dog at 0.5 mg/kg, iv; conditions: in vivo, read-out: Vdss
# [29] = Volume of distribution at steady state in monkey at 0.5 mg/kg, iv; conditions: rhesus monkey, in vivo, read-out: Vdss
# [30] = system: Human immunodeficiency virus; experiment: Antiviral activity against NNRTI-resistant HIV HXB2 with reverse transcriptase 190A mutation in human MT4 cells assessed as protection against virus-induced cell death after 5 days by MTT assay; type: functional, organism-based; conditions: Human immunodeficiency virus 1, MT4, 120 h; procedure, shortened: as §1
# [31] = system: Human immunodeficiency virus; experiment: Antiviral activity against NNRTI-resistant HIV HXB2 with reverse transcriptase 108I mutation in human MT4 cells assessed as protection against virus-induced cell death after 5 days by MTT assay; type: functional, organism-based; conditions: Human immunodeficiency virus 1, MT4, 120 h; procedure, shortened: as §1
# [32] = system: Human immunodeficiency virus; experiment: Antiviral activity against NNRTI-resistant HIV HXB2 with reverse transcriptase 179D mutation in human MT4 cells assessed as protection against virus-induced cell death after 5 days by MTT assay; type: functional, organism-based; conditions: Human immunodeficiency virus 1, MT4, 120 h; procedure, shortened: as §1
# [33] = system: Human immunodeficiency virus; experiment: Antiviral activity against NNRTI-resistant HIV HXB2 with reverse transcriptase 227L mutation in human MT4 cells assessed as protection against virus-induced cell death after 5 days by MTT assay; type: functional, organism-based; conditions: Human immunodeficiency virus 1, MT4, 120 h; procedure, shortened: as §1
# [34] = system: Human immunodeficiency virus; experiment: Antiviral activity against NNRTI-resistant HIV HXB2 with reverse transcriptase 236L mutation in human MT4 cells assessed as protection against virus-induced cell death after 5 days by MTT assay; type: functional, organism-based; conditions: Human immunodeficiency virus 1, MT4, 120 h; procedure, shortened: as §1
# [35] = system: Human immunodeficiency virus; experiment: Antiviral activity against NNRTI-resistant HIV HXB2 with reverse transcriptase 181C mutation in human MT4 cells assessed as protection against virus-induced cell death after 5 days by MTT assay; type: functional, organism-based; conditions: Human immunodeficiency virus 1, MT4, 120 h; procedure, shortened: as §1
# [36] = system: Human immunodeficiency virus; experiment: Antiviral activity against NNRTI-resistant HIV HXB2 with reverse transcriptase 181I mutation in human MT4 cells assessed as protection against virus-induced cell death after 5 days by MTT assay; type: functional, organism-based; conditions: Human immunodeficiency virus 1, MT4, 120 h; procedure, shortened: as §1
smiles,measurement,setting,value
N#Cc1cc(Cl)cc(Oc2c(Br)ccc(Cc3n[nH]c4cnccc34)c2F)c1,EC50,[1],18 nM
same,EC50,[2],2 nM
same,IC50,[3],9 nM
same,IC50,[4],5 nM
Cc1cc(C#N)cc(C)c1Oc1nc(Nc2ccc(C#N)cc2)nc(N)c1Br [ETRAVIRINE],IC50,[5],1 nM
same,IC50,[6],14 nM
same,IC50,[7],7 nM
same,IC50,[8],17 nM
same,IC50,[9],3 nM
N#Cc1cc(Cl)cc(Oc2c(Br)ccc(Cc3n[nH]c4c(N)cccc34)c2F)c1,EC50,[1],84 nM
same,EC50,[2],8 nM
same,IC50,[3],22 nM
same,IC50,[4],24 nM
Cn1ccc2c(Cc3ccc(Br)c(Oc4cc(Cl)cc(C#N)c4)c3F)n[nH]c2c1=O,EC50,[1],97 nM
same,EC50,[2],4 nM
same,IC50,[3],12 nM
same,IC50,[4],8 nM
Cc1cc(C#N)cc(Oc2ccc(Cc3n[nH]c4nnccc34)cc2Br)c1,IC50,[10],800 nM
same,IC50,[11],120 nM
same,EC50,[1],> 100 nM
same,EC50,[2],17 nM
N#Cc1cc(Cl)cc(Oc2c(Cl)ccc(Cc3n[nH]c4nnccc34)c2F)c1,EC50,[2],1 nM
same,EC50,[12],5 nM
same,EC50,[13],< 1 nM
same,EC50,[14],< 1 nM
same,EC50,[15],2 nM
same,EC50,[16],< 1 nM
same,EC50,[17],< 1 nM
same,EC50,[18],2 nM
same,EC50,[19],2 nM
same,EC50,[20],< 1 nM
same,IC50,[5],3 nM
same,IC50,[6],5 nM
same,IC50,[7],4 nM
same,IC50,[8],3 nM
same,IC50,[9],2 nM
same,clearance,[21],2.9 mL/min/kg
same,clearance,[22],4.6 mL/min/kg
same,half-life,[23],4.2 h
same,half-life,[24],5.6 h
same,clearance,[25],1.3 mL/min/kg
same,half-life,[26],12.2 h
same,Vd,[27],0.91 L/kg
same,Vd,[28],0.99 L/kg
same,Vd,[29],1.21 L/kg
N#Cc1cc(Cl)cc(Oc2c(Br)ccc(Cc3n[nH]c4c(C#N)cccc34)c2F)c1,EC50,[1],53 nM
same,EC50,[2],5 nM
same,IC50,[3],15 nM
same,IC50,[4],24 nM
O=C1Nc2ccc(Cl)cc2[C@@](C#CC2CC2)(C(F)(F)F)O1 [EFAVIRENZ],EC50,[12],18 nM
same,EC50,[30],6 nM
same,EC50,[13],> 100 nM
same,EC50,[14],7 nM
same,EC50,[15],12 nM
same,EC50,[16],1 nM
same,EC50,[17],66 nM
same,EC50,[18],6 nM
same,EC50,[31],3 nM
same,EC50,[32],8 nM
same,EC50,[33],1 nM
same,EC50,[34],< 1 nM
same,EC50,[19],2 nM
same,EC50,[20],4 nM
same,EC50,[35],3 nM
same,EC50,[36],2 nM
N#Cc1cc(Cl)cc(Oc2c(Br)ccc(Cc3n[nH]c4ncccc34)c2F)c1,EC50,[1],12 nM
same,EC50,[2],1 nM
same,IC50,[4],8 nM
N#Cc1cc(C#N)cc(Oc2c(Br)ccc(Cc3n[nH]c4nnccc34)c2F)c1,EC50,[1],3 nM
same,EC50,[2],1 nM
N#Cc1cc(Cl)cc(Oc2c(Br)ccc(Cc3n[nH]c4nccnc34)c2F)c1,EC50,[1],> 100 nM
same,EC50,[2],< 25 nM
same,IC50,[3],14 nM
same,IC50,[4],3 nM
